Screening results as filed in PubChem BioAssay.
Hits are enriched below; roughly 2.4% of the tested compounds scored in any of these assays.
TbMetRS inhib – blocks T. brucei methionyl-tRNA synthetase activity; actives 0.4% (n = 360,000); purified T. brucei MetRS, ATP depletion, Kinase-Glo luminescence; inhibition, % at 11.9 µM; AID 624268;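 active = inhibition above a per-plate cutoff of the control wells' mean inhibition plus 3 SD, cut at about 5.5% in these data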
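Test system: purified T. brucei MetRS enzyme. Also added: ATP, methionine and E. coli bulk tRNA substrates. Compound: 11.9 µM single point. Schedule: 15 min enzyme-compound preincubation, 2 h reaction, 10 min detection, 25 °C. Signal: luciferase luminescence of residual ATP, Kinase-Glo. Evaluation: percent inhibition versus plate control medians. Controls: DMSO wells, low control.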
PREPL inh – inhibitors of human prolyl oligopeptidase-like enzyme PREPL; Q4J6C6; recombinant PREPL, fluorescence polarization activity-based probe; inhibition, % at 5.96 µM; actives 0.68% (n = 320,000); in the data active = inhibition above about 43%
HNF4A DNA FP – change in binding of human HNF4 alpha to DNA; actives 0.3% (n = 360,000); activity change, % at 10 µM; P41235; HNF4a-FITC DNA binding, fluorescence polarization, 1 h; AID 1224865; in the data active = activity change above about 30%, passing the limit was not always enough
Target sequence (P41235 whole entry, looked up): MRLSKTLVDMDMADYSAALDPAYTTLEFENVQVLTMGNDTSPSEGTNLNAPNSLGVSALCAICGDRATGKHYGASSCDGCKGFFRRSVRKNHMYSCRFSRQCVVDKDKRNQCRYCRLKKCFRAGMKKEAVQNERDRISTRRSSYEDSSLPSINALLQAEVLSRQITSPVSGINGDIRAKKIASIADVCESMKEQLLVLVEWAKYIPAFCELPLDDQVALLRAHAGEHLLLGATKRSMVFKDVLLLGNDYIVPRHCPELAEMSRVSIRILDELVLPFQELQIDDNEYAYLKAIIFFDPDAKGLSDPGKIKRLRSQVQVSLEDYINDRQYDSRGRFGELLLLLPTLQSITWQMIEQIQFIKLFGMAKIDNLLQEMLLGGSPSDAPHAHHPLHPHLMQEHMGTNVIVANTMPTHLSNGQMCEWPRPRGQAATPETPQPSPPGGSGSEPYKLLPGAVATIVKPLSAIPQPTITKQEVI
CSN deneddyl inh – blocks human CSN-mediated cullin deneddylation; Q92905; AID 651999; actives 0.38% (n = 360,000); inhibition, % at 12.5 µM; Purified CSN, SCF-Nedd8-OG deneddylation, fluorescence polarization;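 active = pattern-corrected inhibition above about 35%, with an unprinted fluorescence ratio check between 0.5 and 1.5, limit read from the data, passing the limit was not always enough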
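Material: purified human Csn5 enzyme expressed in HEK293T cells / Medium: Tris buffer pH 7.5, NaCl, DTT, Tween-20, trehalose, ovalbumin / Compound dosing: 12.5 µM single point / Schedule: 90 min incubation of compound, enzyme and substrate at room temperature / Signal: fluorescence polarization of the substrate / Control set: no-enzyme wells high, enzyme-with-substrate wells low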
Neddylation inh – blocks human cullin neddylation; actives 0.58% (n = 360,000); TR-FRET cullin neddylation, biochemical; P61081+Q13564; inhibition, % at 25 µM; in the data active = inhibition above about 36%
Rpn11 inh – inhibitors of human proteasome Rpn11. O00487. human 26S proteasome, Ub4-pepOG fluorescence polarization; 20S core pre-blocked with epoxomicin. inhibition, % at 20 µM. actives 0.59% (n = 360,000). AID 588493;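 active = inhibition at 20 µM, scaled to each plate's controls, above about 33%, limit read from the data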
Tb MetRS conf – confirmation of Trypanosoma brucei MetRS inhibitors; shares compounds with TbMetRS inhib; T. brucei MetRS enzyme, luminescence (ATP depletion); inhibition, % at 11.9 µM; actives 93% (n = 1,400); in the data active = inhibition above about 7%
Jurkat cytotox – Jurkat T cell cytotoxicity for MetRS hits; inhibition, % at 8.3 µM; shares compounds with TbMetRS inhib; Jurkat cells viability, ATP luminescence; actives 12% (n = 1,400); in the data active = inhibition above about 15%
Tb MetRS inh FP – inhibits T. brucei methionyl tRNA synthetase in orthogonal FP test; shares compounds with TbMetRS inhib; inhibition, % at 11.9 µM; purified T. brucei MetRS, fluorescence polarization; AID 651607; actives 44% (n = 1,400); in the data active = inhibition above about 17%
Hits are given with their value; n = inactive; x = not tested or not shown.

SMILES | TbMetRS inhib | PREPL inh | HNF4A DNA FP | CSN deneddyl inh | Neddylation inh | Rpn11 inh | Tb MetRS conf | Jurkat cytotox | Tb MetRS inh FP
CN1CCN(C(=O)CCN2C(=O)/C(=C\c3ccc(F)cc3)SC2=S)CC1 | n | n | n | n | n | n | x | x | x
Cc1cccc(NC(=O)CN2C(=O)N/C(=C/c3cc(C)n(C(C)C)c3C)C2=O)c1 | n | n | n | n | n | n | x | x | x
CCSC1=N/C(=C\c2ccccc2)C(=O)N1c1ccc(OC)cc1 | n | n | n | n | x | n | x | x | x
Cc1ccc2nc(-c3ccccc3O)c(Nc3ccc4c(c3)OCCO4)n2c1 | n | n | n | n | x | n | x | x | x
CCOc1ccc(OCC)c(NC(=O)CN2CCN(c3cccc(C)c3)CC2)c1 | n | n | n | n | n | n | x | x | x
N#Cc1ccc(CSc2nnc(Nc3ccccc3)s2)cc1 | 52.3 | n | n | n | n | n | 63.9 | n | 39.0
COc1ccc(OC)c(C2C(C#N)=C(N)Oc3cc(C)n(Cc4ccccn4)c(=O)c32)c1 (stereo unspecified) | 89 | n | n | n | n | n | 15 | n | n
Cc1nc2ccccc2n(CC(=O)Nc2cc(Cl)cc(Cl)c2)c1=O | 5.8 | n | n | n | n | n | 11.0 | n | n
CCc1ccc(C2CC(c3ccc(C)cc3)n3nc(N)nc3N2)cc1 (stereo unspecified) | n | x | n | n | n | n | x | x | x
CCC(CC)C(=O)N(C)c1c(C)nc2c(OCc3ccc(F)c(F)c3)cccn12 | n | x | n | n | n | n | x | x | x
COc1ccc(NC(=O)c2ccc(-n3cncn3)c([N+](=O)[O-])c2)cc1 | 6.2 | n | n | n | n | n | 22 | n | n
CCOC(=O)c1nnn(CC(=O)NC(=O)Nc2ccccc2)c1C(=O)OCC | 7.3 | n | n | n | n | n | 20 | n | n
O=C(NN1C(=O)/C(=C/c2ccc(O)cc2)SC1=S)c1ccccc1O | 43.9 | n | 105.7 | n | n | x | 58.4 | n | 33.1
CCCCNc1nc(NCc2ccccc2)nc2ccccc12 | 10 | x | n | n | n | x | 22 | 62 | n
CCOC(=O)c1sc(NC(=O)Nc2ccccc2)cc1C | 11.0 | n | n | n | n | n | 28.1 | n | 35.7
COc1ccc(N2CCN(CCCNC(=O)C(=O)c3c(C)[nH]c4ccccc34)CC2)cc1 | 5.9 | n | n | n | n | n | 18 | n | n
O=C(C(=O)N1CCN(c2ccccc2F)CC1)c1c[nH]c2ccccc12 | 7.3 | n | n | n | n | n | 11 | n | n
COc1ccc(Cc2c(N)nc(N)nc2N)cc1 | n | n | n | n | n | n | x | x | x
O=C(C(=O)N1CCN(Cc2ccccc2)CC1)c1c[nH]c2ccccc12 | 12 | n | n | n | n | n | 21 | n | n
O=C(Nc1ccc(C(=O)O)cc1)/C(=C\C=C\c1ccccc1)NC(=O)c1ccc(Br)cc1 | 21 | n | n | n | n | n | 40 | n | 39
O=C(Nc1cc(F)ccc1F)c1ccc(-n2cncn2)c([N+](=O)[O-])c1 | 36 | n | n | n | n | n | 57 | n | 33
Cc1ccc(Cl)c(OCC(=O)NCC(c2cccs2)N2CCOCC2)c1 (stereo unspecified) | n | n | n | n | n | n | x | x | x
COc1ccccc1Nc1nnc(SCc2nnc(-c3cc(OC)c(OC)c(OC)c3)o2)s1 | n | n | n | n | n | n | x | x | x
CC(=O)c1ccccc1N(C(=O)c1ccco1)C(C(=O)NC1CCCC1)c1ccc(C)cc1 (stereo unspecified) | n | n | n | n | n | n | x | x | x
O=C(Cc1ccccc1[N+](=O)[O-])Nc1ccc(S(=O)(=O)N2CCCC2)cc1 | n | n | n | n | n | n | x | x | x
SMILES | TbMetRS inhib | PREPL inh | HNF4A DNA FP | CSN deneddyl inh | Neddylation inh | Rpn11 inh | Tb MetRS conf | Jurkat cytotox | Tb MetRS inh FP
O=C(CCCOc1ccc(Cl)cc1Cl)NCCCn1ccnc1 | 6.5 | n | n | n | n | n | 18 | n | n
COc1ccccc1CCC(=O)N(C)CC(=O)Nc1ccc(Cl)c(C(F)(F)F)c1 | n | n | n | n | n | n | x | x | x
O=C(NCCCc1ccccc1)c1ccc(-n2cncn2)c([N+](=O)[O-])c1 | 21 | n | n | n | n | n | 58 | n | 35
O=C(NN1C(=O)/C(=C/c2ccc(O)cc2)SC1=S)c1cccc(O)c1 | 6.7 | n | 106.9 | n | n | x | 13.7 | n | 23.8
O=C1C2CC=CCC2C(=O)N1c1nccs1 (stereo unspecified) | n | x | n | n | n | n | x | x | x
O=C(Nc1ccc(F)cc1)Nc1cc(S(=O)(=O)N2CCOCC2)ccc1N1CCCC1 | 11 | n | n | n | n | n | 27 | n | n
COc1ccc(-c2nc(SCC(=O)NC3CCCC3)c(-c3ccc(OC)cc3)[nH]2)cc1 | n | n | n | n | n | n | x | x | x
CN(C)c1ccc(/C=N/N=C2/SC(CC(=O)O)C(=O)N2c2ccc(O)cc2)cc1 (stereo unspecified) | n | n | n | n | x | n | x | x | x
Cc1[nH]nc2c1C(c1ccco1)C(C#N)=C(N)O2 (stereo unspecified) | n | n | n | n | n | n | x | x | x
COc1ccc(N2CCN(C(=O)c3ccccc3Br)CC2)c([N+](=O)[O-])c1 | 14.2 | n | n | n | n | n | 30.1 | n | 17.6
O=C1CC(c2ccc(F)cc2)CC2=C1C(c1ccc([N+](=O)[O-])o1)Nc1ccccc1N2 (stereo unspecified) | 6.9 | n | n | n | n | n | n | n | n
O=C(O)c1ccc(N2CCN(Cc3ccc4c(c3)OCO4)CC2)c([N+](=O)[O-])c1 | 7.0 | n | n | n | n | n | 16 | n | n
CC(/C=C\c1ccccc1)=C/C(=O)O | n | n | n | n | n | n | x | x | x
COc1cc(OC)cc(C(=O)NNC(=O)c2ccc(-n3cncn3)c([N+](=O)[O-])c2)c1 | 6.0 | n | n | n | n | n | 31 | n | 17
O=C(Nc1ccccc1)Nc1cc(S(=O)(=O)N2CCOCC2)ccc1N1CCCC1 | 8.5 | n | n | n | n | n | 20 | n | n
CCOC(=O)C(=O)N(C)c1c(CC)nc2c(OCc3cccc(Cl)c3)cccn12 | n | x | n | n | n | n | x | x | x
Cc1noc(C)c1COc1ccc(C(=O)NCc2cccs2)cc1 | n | n | n | n | n | n | x | x | x
OC[C@@H]1CN(Cc2ccc3c(c2)OCO3)C[C@H](n2cnc3c(NC4CCCC4)ncnc32)O1 | n | x | n | n | n | n | x | x | x
COc1cc(C2C(C#N)=C(N)Oc3cc(C)n(CCc4ccccc4)c(=O)c32)cc2c1OCO2 (stereo unspecified) | 85 | n | n | n | n | n | 11 | n | n
